Columns and labels:
[1] = tested on: Rattus norvegicus; experiment: Maximum percentage reduction in mean arterial blood pressure in metacorticoid (DOCA) hypertensive rats at a standard oral dose of 100 mg/kg; assay type: functional
Method in brief: (§1)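 Rats were DOCA hypertensive. For oral dosing, food was withdrawn 18 h before; rats dosed ip were not starved. The vehicle was isotonic saline. Pressure was recorded by transducer under minimal restraint: twice before dosing, then at 1, 2, 3, 5 and 22 h. MABP was taken as diastolic + one-third pulse pressure. The value is the maximum % fall from the mean of the two pretreatment readings, n = 3-5.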

[2] = tested on: Rattus norvegicus; experiment: Maximum percentage reduction in mean blood pressure in metacorticoid (DOCA) hypertensive rats at a standard oral dose of 100 mg/kg; IA = Inactive;Maximum percentage fall in MABP <10%; assay type: functional, organism-based; parameters: dose 100 mg/kg; method in brief: as §1
[3] = tested on: Rattus norvegicus; experiment: Maximum percentage reduction in mean blood pressure in metacorticoid (DOCA) hypertensive rats at a standard intraperitoneal dose of 100 mg/kg; assay type: functional; method in brief: as §1
[4] = tested on: Rattus norvegicus; experiment: Maximum percentage reduction in mean blood pressure and heart rate in metacorticoid (DOCA) hypertensive rats at a standard intraperitoneal dose of 100 mg/kg; assay type: functional
[5] = tested on: Rattus norvegicus; experiment: Increase in diastolic blood pressure at 0.1 ug/kg intravenous dosing of noradrenaline in pithed rats; assay type: functional, Artery
Method in brief: (§2)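 The pithed-rat preparation was used: male rats (200-300 g) got drug or isotonic saline ip in groups of five, 2 h beforehand (one reference agent 1 h). Doses were 50, 25 or 5 mg/kg. Rats were under halothane, cannulated, pithed and ventilated with room air. Noradrenaline (0.1-1.0 µg/kg) or angiotensin (0.03-0.3 µg/kg) was injected iv, and the increase in diastolic pressure was recorded in mmHg.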

[6] = tested on: Rattus norvegicus; experiment: Maximum percentage reduction in mean arterial blood pressure in metacorticoid (DOCA) hypertensive rats at a standard oral dose of 50 mg/kg; assay type: functional; method in brief: as §1
[7] = tested on: Rattus norvegicus; experiment: Increase in diastolic blood pressure at 0.3 ug/kg intravenous dosing of angiotensin in pithed rats; assay type: functional, Artery; method in brief: as §2
[8] = organism: Rattus norvegicus; experiment: Increase in diastolic blood pressure at 1 Htz electrical stimulation in the pithed rats; assay type: functional, Artery
Method in brief: (§3)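 Male rats (200-300 g) were given drug or isotonic saline ip, in groups of five, 2 h before pithing (one reference agent 1 h before). Doses were 50 or 25 mg/kg, or 5 mg/kg for the reference agent. Rats were put under halothane, tracheally cannulated, pithed through the left orbit and ventilated with room air at 50 strokes/min. After iv tubocurarine (1 mg/kg), the whole sympathetic outflow was stimulated at 1, 3 or 6 Hz (0.5 ms, 20 V, 15 s). The rise in diastolic pressure was recorded in mmHg.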

[9] = tested on: Rattus norvegicus; experiment: Increase in diastolic blood pressure at 0.03 ug/kg intravenous dosing of angiotensin in pithed rats; assay type: functional, Artery; method in brief: as §2
[10] = tested on: Rattus norvegicus; experiment: Summation of percentage reductions, compared to pretreatment controls, in MABP of DOCA hypertensive rats at 1,2,3,5,8 hr after the 100 mg/kg oral dose.; assay type: functional
Method in brief: (§4)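 DOCA hypertensive rats (n = 5) were dosed orally. MABP (diastolic + one-third pulse pressure) was read before dosing and at 1, 2, 3, 5 and 8 h. The value is the sum of the % reductions from pretreatment control over these five time points.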

[11] = organism: Rattus norvegicus; experiment: Increase in diastolic blood pressure at 3 Htz electrical stimulation in the pithed rats; assay type: functional, Artery; method in brief: as §3
[12] = tested on: Rattus norvegicus; experiment: Increase in diastolic blood pressure at 0.3 ug/kg intravenous dosing of noradrenaline in pithed rats; assay type: functional, Artery; method in brief: as §2
[13] = tested on: Rattus norvegicus; experiment: Increase in diastolic blood pressure at 1.0 ug/kg intravenous dosing of noradrenaline in pithed rats; assay type: functional, Artery; method in brief: as §2
[14] = organism: Rattus norvegicus; experiment: Increase in diastolic blood pressure at 6 Htz electrical stimulation in the pithed rats; assay type: functional, Artery; method in brief: as §3
[15] = tested on: Rattus norvegicus; experiment: Increase in diastolic blood pressure at 0.1 ug/kg intravenous dosing of angiotensin in pithed rats; assay type: functional, Artery; method in brief: as §2
[16] = tested on: Rattus norvegicus; experiment: Summation of percentage reductions, compared to pretreatment controls, in MABP of DOCA hypertensive rats at 1,2,3,5,8 hr after the 50 mg/kg oral dose.; assay type: functional; method in brief: as §4
[17] = tested on: Rattus norvegicus; experiment: Maximum percentage reduction in mean blood pressure in metacorticoid (DOCA) hypertensive rats at a standard oral dose of 100 mg/kg; assay type: functional; method in brief: as §1
[18] = tested on: Rattus norvegicus; experiment: Maximum percentage reduction in mean blood pressure in metacorticoid (DOCA) hypertensive rats at a standard oral dose of 50 mg/kg; assay type: functional; method in brief: as §1

Structure (SMILES)	Reduction [1]	Reduction [2]	also measured
Cl.Ic1ccccc1-c1nnc(NC2=NCCN2)s1	33%	–	–
Cc1ccc(C)c(-c2nnc(N=C(N)N)s2)c1	–	Not significant	–
Cc1ccccc1-c1nnc(NC(=N)NCCc2ccccc2)s1.Cl	29%	–	–
Cl.N=C(N)Nc1nnc(-c2ccccc2F)s1	31%	–	–
Cl.N=C(N)Nc1nnc(-c2ccc(Cl)cc2)s1	–	–	Reduction [3]: 18%
Cl.N=C(N)Nc1nnc(-c2ccccc2C(F)(F)F)s1	26%	–	–
Cc1ccccc1-c1nnc(NC(=N)NCCN)s1.Cl	32%	–	–
CCCC/N=C(\NCCCN(C)C)Nc1nnc(-c2ccccc2C)s1	–	Not significant	–
Cc1ccccc1-c1nnc(NC(=N)Nc2ccccc2)s1	–	Not significant	–
N=C(N)Nc1nnc(-c2ccccc2O)s1	–	Not significant	–
Cc1ccccc1-c1nnc(NC2=NC(C)(C)CN2)s1.Cl	15%	–	–
Cl.N=C(N)Nc1nnc(-c2cccc(C(F)(F)F)c2)s1	14%	–	–
COc1ccc(-c2nnc(N=C(N)N)s2)cc1.Cl	–	–	Reduction [4]: 28%
Cl.N=C(N)Nc1nnc(-c2ccc(F)cc2)s1	20%	–	–
CO/N=C(/N)Nc1nnc(-c2ccccc2C)s1.Cl	29%	–	–
Cc1ccccc1-c1nnc(N=C(N)N)s1.Cl	41%	–	Increase in blood pressure [5]: 12 mmHg; Reduction [6]: 36%; Increase in blood pressure [7]: 22 mmHg; Increase in blood pressure [8]: 13 mmHg; Increase in blood pressure [9]: 2 mmHg; Summation MABP [10]: 167; Increase in blood pressure [11]: 29 mmHg; Increase in blood pressure [12]: 23 mmHg; Increase in blood pressure [13]: 39 mmHg; Increase in blood pressure [14]: 35 mmHg; Increase in blood pressure [15]: 9 mmHg; Summation MABP [16]: 115
N=C(N)Nc1nnc(-c2ccccc2-c2ccccc2)s1	–	Not significant	–
Cc1ccc(-c2nnc(N=C(N)N)s2)c(C)c1	–	Not significant	–
Cc1ccccc1-c1nnc(NC2=NCCN2C)s1	–	Not significant	–
Cl.N=C(N)Nc1nnc(-c2ccccc2I)s1	–	–	Reduction [17]: 41%; Reduction [18]: 28%
Cl.N=C(N)Nc1nnc(-c2ccccc2Cl)s1	30%	–	–
Cl.N=C(N)Nc1nnc(-c2ccccc2)s1	30%	–	–
